Source: ChEMBL document CHEMBL5149972, “Novel Antimalarial Tetrazoles and Amides Active against the Hemoglobin Degradation Pathway in Plasmodium falciparum” (J Med Chem, 2021)

How the values were obtained:
HepG2 = test: Cytotoxicity against human HepG2 cells assessed as reduction in cell viability incubated for 72 hrs by CellTiter-Glo assay; format: toxicity, cell-based; settings: hepg2, 72 h
Plasmodium falciparum [1] = test: Antiplasmodial activity against drug resistant Plasmodium falciparum Dd2 infected in human RBC assessed as parasite growth inhibition incubated for 72 hrs by SYBR Green dye based fluorescence assay; format: functional, organism-based
How it was run: (§1)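 Blood-stage cultures at 2% hematocrit, human O+ RBCs, RPMI 1640 + 25 mM HEPES, 0.5% Albumax-I, 23 mM bicarbonate, 92 μM hypoxanthine. Start at 0.5% parasitemia; 72 h at 37°C, 5% CO₂; freeze-thaw, then SYBR Green in saponin/Triton lysis buffer, 4 h RT dark; fluorescence ex 485/em 535 nm. 10-point curves, technical duplicates or triplicates, final 0.5% DMSO; four-parameter fit gives EC₅₀; mean ± std dev of biological replicates.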

Plasmodium falciparum [2] = test: Antiplasmodial activity against asexual blood stage Plasmodium falciparum 3D7 infected in human RBC assessed as parasite growth inhibition incubated for 72 hrs by SYBR Green dye based fluorescence assay; format: functional, organism-based; how it was run: as §1
[3] = Plasmodium falciparum, Dd2, Erythrocyte, 72 h
[4] = Plasmodium falciparum, 3D7, Erythrocyte, 72 h

SMILES	CC50 (HepG2) [µM]	EC50 (Plasmodium falciparum [1]; [3]) [µM]	EC50 (Plasmodium falciparum [2]; [4]) [µM]	EC50 (Plasmodium falciparum [1]; rbc) [µM]	EC50 (Plasmodium falciparum [2]; rbc) [µM]
CN(C(=O)C(c1cncnc1)N(Cc1cccc(C(F)(F)F)c1)C1CC1)c1ccccc1 (racemic)	> 30	2	0.72	–	–
COc1ccc(Br)cc1CN(C)C(c1ccccc1)c1nnnn1-c1ccccc1C (single isomer, unassigned; (+))	–	–	–	3	1.5
COc1ccc(C(F)(F)F)cc1CN(C)C(c1cccnc1)c1nnnn1-c1ccccc1C (racemic)	–	–	1.3	3.7	–
COc1ccc(Br)cc1CN(C)C(c1ccccc1)c1nnnn1-c1ccccc1C (single isomer, unassigned; (-))	–	–	–	4	4.4
COc1ccc(C(F)(F)F)cc1CN(C)C(c1cccnc1)c1nnnn1-c1ccccc1C (single isomer, unassigned; (+))	–	–	–	2.5	1.5
Cc1ccccc1-n1nnnc1C(C1CC1)N(Cc1cccc(C(F)(F)F)c1)C1CC1 (racemic)	–	3.2	4.7	–	–
CCCN(C(c1cncnc1)c1nnnn1-c1ccccc1C)C1(c2cccc(C(F)(F)F)c2)CC1 (racemic)	–	0.52	0.31	–	–
Cc1ccccc1N(C)C(=O)C(c1cncnc1)N(Cc1cccc(SC(F)(F)F)c1)C1CC1 (racemic)	> 30	1	0.26	–	–
Cc1ccccc1-n1nnnc1C(c1cccnc1)N(C)Cc1cc(C(F)(F)F)ccc1F (racemic)	–	2.5	1	–	–
CCc1ccccc1N(C)C(=O)C(c1cncnc1)N(Cc1cccc(C(F)(F)F)c1)C1CC1 (racemic)	> 25	0.57	0.24	–	–
Cc1ccccc1-n1nnnc1C(c1cncnc1)N(Cc1cc(F)cc(C(F)(F)F)c1)C1CC1 (single isomer, unassigned; (-))	> 30	–	–	2.6	0.42
FC(F)(F)c1cccc(CN(C2CC2)C(c2cccnc2)c2nnnn2C2CC2)c1 (racemic)	–	3	1.5	–	–
COc1ccccc1CN(C)C(c1ccccc1)c1nnnn1-c1ccccc1C (racemic)	–	10	9.7	–	–
CCCN(C(C(=O)N(C)c1ccccc1C)c1cccnc1)C1(c2cccc(C(F)(F)F)c2)CC1 (racemic)	> 15	0.33	0.21	–	–
Cc1ccccc1-n1nnnc1C(c1cncnc1)N(Cc1cccc(C(F)(F)F)c1F)C1CC1 (racemic)	–	0.71	0.47	–	–
Cc1ccccc1-n1nnnc1C(c1cncnc1)N(Cc1ccc(F)c(C(F)(F)F)c1)C1CC1 (racemic)	–	0.68	0.47	–	–
CCCN(C(c1cccnc1)c1nnnn1-c1ccccc1C)C1(c2cccc(C(F)(F)F)c2)CC1 (racemic)	10	0.41	0.23	–	–
COc1ccc(C(F)(F)F)cc1CN(C)C(c1ccccc1)c1nnnn1-c1ccccc1C (racemic)	–	3.7	1.7	–	–
Cc1ccccc1N(C)C(=O)C(c1cccnc1)N(Cc1cccc(OC(F)(F)F)c1)C1CC1 (racemic)	> 30	0.52	0.32	–	–
Cc1ncc(C(C(=O)N(C)c2ccccc2C)N(Cc2cccc(C(F)(F)F)c2)C2CC2)cn1 (racemic)	> 30	7.7	7.5	–	–
Cc1ccccc1N(C)C(=O)C(c1cncnc1)N(Cc1cccc(OC(F)(F)F)c1)C1CC1 (racemic)	> 30	0.59	0.24	–	–
Cc1ccccc1-n1nnnc1C(c1cncnc1)N(Cc1cc(F)cc(C(F)(F)F)c1)C1CC1 (single isomer, unassigned; (+))	–	–	–	2.5	0.35
CN(Cc1cc(C(F)(F)F)ccc1F)C(c1cccnc1)c1nnnn1C1CCCCC1 (racemic)	–	2.6	1.7	–	–
COc1ccc(C(F)(F)F)cc1CN(C)C(c1cccnc1)c1nnnn1-c1ccccc1C (single isomer, unassigned; (-))	–	–	–	1.7	–
Cc1ccccc1-n1nnnc1C(c1cccnc1)N(Cc1cc(C(F)(F)F)ccc1F)C1CC1 (racemic)	–	0.67	0.6	–	–
